Test results reported in ChEMBL document CHEMBL1143056, “Enhanced substituted resorcinol hydrophobicity augments tyrosinase inhibition potency” (J Med Chem, 2007).
pIC50: −log10 of the molar value.

Assays:
Tyrosinase = molecular target: T1, Tyrosinase (Agaricus bisporus, UniProt O42713); assay: Inhibition of mushroom tyrosinase
T1 sequence (O42713 whole entry): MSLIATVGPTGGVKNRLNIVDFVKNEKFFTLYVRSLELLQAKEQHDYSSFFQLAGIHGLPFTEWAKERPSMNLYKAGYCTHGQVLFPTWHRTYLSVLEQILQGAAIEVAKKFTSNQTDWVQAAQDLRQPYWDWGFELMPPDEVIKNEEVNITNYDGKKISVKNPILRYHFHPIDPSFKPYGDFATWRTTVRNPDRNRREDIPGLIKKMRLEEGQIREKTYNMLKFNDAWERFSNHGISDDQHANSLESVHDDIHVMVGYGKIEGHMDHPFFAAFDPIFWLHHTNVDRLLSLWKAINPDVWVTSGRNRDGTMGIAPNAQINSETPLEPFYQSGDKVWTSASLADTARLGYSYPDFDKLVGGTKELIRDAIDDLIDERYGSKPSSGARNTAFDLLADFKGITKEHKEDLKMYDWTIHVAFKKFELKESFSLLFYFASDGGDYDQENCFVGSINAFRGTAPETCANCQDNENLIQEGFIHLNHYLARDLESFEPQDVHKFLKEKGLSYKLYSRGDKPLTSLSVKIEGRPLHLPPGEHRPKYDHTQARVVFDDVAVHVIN
How it was run: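 Wells held 50 mM potassium phosphate pH 6.5, tyrosinase at 50 units/mL final and inhibitor in absolute ethanol (5-100 µM final). After 10 min at 25 °C, L-tyrosine was added to 1 mM. Absorbance at 450 nm was read every 5 min against an ethanol-only control. IC50 was taken from the linear zone at 20 min.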

[1] = molecular target: T2, Tyrosinase (Agaricus bisporus) (UniProt O42713); assay: Inhibition of mushroom tyrosinase at 10 uM for 10 min pre-incubated before addition of tyrosine
T2 sequence (whole entry): T1 sequence (O42713 whole entry)

[2] = molecular target: T2, Tyrosinase (Agaricus bisporus); assay: Inhibition of mushroom tyrosinase at 0.3 uM for 10 min pre-incubated before addition of 3.75 mM tyrosine
[3] = molecular target: T2, Tyrosinase (Agaricus bisporus); assay: Inhibition of mushroom tyrosinase at 0.3 uM for 10 min preincubated before addition of 1 mM tyrosine
[4] = molecular target: T2, Tyrosinase (Agaricus bisporus); assay: Inhibition of mushroom tyrosinase at 0.3 uM for 10 min pre-incubated before addition of tyrosine

Row | pIC50 (Tyrosinase) | Compound | other results
1 | 7.15 | CC(C)OC(=O)CCc1ccc(O)cc1O | –
2 | 5.73 | O=C(O)CCc1ccc(O)cc1O | inhibition [1]: 80%
3 | 6.66 | CCOC(=O)CCc1ccc(O)cc1O | –

More lines, now with the values behind:

Row | Compound | pIC50 (Tyrosinase) | other results
4 | CC(C)(C)OC(=O)CCc1ccc(O)cc1O | 4.83 | –
5 | CCCCCCCCOC(=O)CCc1ccc(O)cc1O | 6.15 | –
6 | CC(C)(C)COC(=O)CCc1ccc(O)cc1O | 6.74 | –
7 | CCC(C)(C)C(OC(=O)CCc1ccc(O)cc1O)C(C)(C)CC | 6.82 | inhibition [2]: 86%; inhibition [3]: 97%; inhibition [4]: 80%
